Test [1] is described as follows: Inhibition of Calpain. On the set-up: species or system Gallus gallus. A digest of the protocol:
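Calpain purified from chicken gizzard, run as a continuous enzyme assay following a previously published method. Apparent dissociation constants Ki were derived for competitive inhibition; errors under 30%.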

For a further test, the target named is Chymotrypsinogen A (Bos taurus, UniProt P00766). Nature of the test: Inhibition of alpha-chymotrypsin. In a few lines:
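Commercial α-chymotrypsin was assayed continuously with N-Suc-Ala-Ala-Pro-Phe-p-nitroanilide as substrate in HEPES buffer instead of Tris. […] Errors under 30%.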

Here are results for 14 compounds from ChEMBL document CHEMBL1124921, “Alpha-diketone and alpha-keto ester derivatives of N-protected amino acids and peptides as novel inhibitors of cysteine and serine proteinases” (J Med Chem, 1990).

Where a SMILES comes first, the peptide text is derived from it. The star is where a group is joined. Cbz = O=C(OCc1ccccc1)*

For orientation: Ki means a dissociation constant, usually derived from enzyme kinetics or from competition with a known ligand. The low end stands for tighter binding, the high end for weaker binding.

Take `CC(C)[C@H](NC(=O)OCc1ccccc1)C(=O)N[C@H](Cc1ccccc1)C(=O)C(F)(F)F`: the Ki in test [1] was over 180 µM; on Chymotrypsinogen A, 45 µM.

In the case of `CC(=O)C(=O)[C@H](Cc1ccccc1)NC(=O)[C@@H](NC(=O)OCc1ccccc1)C(C)C`, the figures for the Ki (in test [1]; at Chymotrypsinogen A) were 0.7 µM and 0.2 µM, respectively.

Consider `O=C(N[C@@H](Cc1ccccc1)C(=O)C(F)(F)F)c1ccccc1`, for which the Ki in test [1] was over 1000 µM; on Chymotrypsinogen A, 2.3 µM.

Regarding `CCOC(=O)C(=O)[C@H](Cc1ccccc1)NC(=O)[C@@H](NC(=O)OCc1ccccc1)C(C)C`, the Ki in test [1] was 0.6 µM; on Chymotrypsinogen A, 0.06 µM.

In the case of `CC(C)[C@H](NC(=O)OCc1ccccc1)C(=O)N[C@@H](Cc1ccccc1)C(=O)C(F)(F)F`, the figures for the Ki (in test [1]; on Chymotrypsinogen A) were over 180 µM and 2.4 µM, respectively.

Regarding `COC(=O)C(=O)[C@H](Cc1ccccc1)NC(=O)c1ccccc1`, the values for the Ki (in test [1]; at Chymotrypsinogen A) were 150 µM and 0.15 µM, respectively.

On to `CC(=O)C(=O)[C@H](Cc1ccccc1)NC(=O)OCc1ccccc1`, for which the Ki came out at 250 µM in test [1] and 1.2 µM at Chymotrypsinogen A.

Regarding `CCOC(=O)C(=O)[C@H](Cc1ccccc1)NC(=O)OCc1ccccc1`, the Ki in test [1] was found to be 92 µM; on Chymotrypsinogen A, 0.13 µM.

For `COC(=O)C(=O)[C@H](Cc1ccccc1)NC(=O)[C@@H](NC(=O)OCc1ccccc1)C(C)C`, the Ki in test [1] is 0.4 µM; on Chymotrypsinogen A, 0.06 µM.

With `CC(=O)[C@H](Cc1ccccc1)NC(=O)OCc1ccccc1`, in test [1], the Ki was over 2000 µM.

In the case of `O=C[C@H](Cc1ccccc1)NC(=O)c1ccccc1`, the Ki was 4 µM in test [1] and 64 µM on Chymotrypsinogen A.

With `O=C(N[C@@H](Cc1ccccc1)C(=O)C(F)F)c1ccccc1`, the Ki was over 1000 µM in test [1] and 7.7 µM at Chymotrypsinogen A.

`O=C[C@H](Cc1ccccc1)NC(=O)OCc1ccccc1`: the Ki in test [1] came out at 3 µM; at Chymotrypsinogen A it was 360 µM.

In the case of `CC(C)[C@H](NC(=O)OCc1ccccc1)C(=O)N[C@H](C=O)Cc1ccccc1` (Cbz-Val-Phe-aldehyde), the Ki is 0.01 µM in test [1] and 54 µM at Chymotrypsinogen A.
